# The EternaBench riboswitch data
# System: MS2 coat protein
# Experiment: apparent Kd, MS2 coat protein; higher = weaker binding; RNA-MaP array
# In short: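 Designed RNAs were transcribed in place on an Illumina sequencing chip from sequenced DNA templates. At room temperature and with or without input ligand, they were incubated with fluorescently labeled MS2 coat protein from 1.5 nM to 3 μM, for 0.8–1.5 h at the lowest and 10–20 min at the highest concentrations. Apparent Kd is the median of the binding-curve fits made per cluster, with designs measured on fewer than 10 clusters excluded.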
# [1] = designed as: ON switch for theophylline, no ligand
# [2] = ligand present: theophylline, designed as: ON switch for theophylline
# [3] = designed as: OFF switch for flavin mononucleotide, no ligand
# [4] = ligand present: flavin mononucleotide, designed as: OFF switch for flavin mononucleotide
# [5] = designed as: ON switch for flavin mononucleotide, no ligand
# [6] = ligand present: flavin mononucleotide, designed as: ON switch for flavin mononucleotide
# [7] = designed as: ON switch for tryptophan, no ligand
# [8] = ligand present: tryptophan, designed as: ON switch for tryptophan
Sequence,apparent Kd [3] [nM],apparent Kd [4] [nM],further results
AAGAGACAUGAGGAUCACCCAUGUGUUGAUACCAGAAACACAAAGUUCCCUUGGCAGCAAAUCUGAGCGAAACGAUCUAGAGCGC,,,apparent Kd [1]: 48.4 nM; apparent Kd [2]: 74.5 nM
UGUAACGAAGGAUAUACAAGAAGACAAGUGCGGCAGUACGUACAUGAGGAUCACCCAUGUAGAAGGUCGAAGGC,7.03,7.66,
GGUUUGAACAAGAAGGUGAGUCACGAGACCCUGGGAUCUCGGGACAUGAGGAUCACCCAUGUCGUCAAGGAUAUUGUGGUGUUU,,,apparent Kd [5]: 769 nM; apparent Kd [6]: 191 nM
AGGGACAUGAGGAUCACCCAUGUUGAAACUCGAGGACCGGUACGGCCGCCACUCGUAUAAUCGAUGUCCAUUUGGGAUUCCGGCU,,,apparent Kd [7]: 25.3 nM; apparent Kd [8]: 24.2 nM
AUAAUCCCUGUUCAGAGACAUGAGGAUCACCCAUGUUUAACGAGAAGGUGAGUGCGACGGCGUCUCAAGGAUAUCGACGUGACC,9.05,10.4,
CUGACGUAACAUGAGGAUCACCCAUGUUUGGCGCUAUAGCAACAGGAUAUUCCGCUCACGGAGCUGAAGAAGGGUUACAGUCAC,,,apparent Kd [5]: 14 nM; apparent Kd [6]: 8.37 nM
CUGGGCCAAUAGAAGGGCGGGAGCGCAGGUGAUCAAACCUAUUACAUGAGGAUCACCCAUGUAACGCAGGAUAUAUCGGUUUUA,25.4,48,
CCUCGAUUUUGAUACCGAUAUGUCUUUGAUACCAGCGCCAUAGUACGCCCUUGGCAGCAAGAAACAUGAGGAUCACCCAUGUUAA,,,"apparent Kd (designed as: OFF switch for theophylline, no ligand): 16.7 nM; apparent Kd (ligand present: theophylline, designed as: OFF switch for theophylline): 49.8 nM"
AUUAACAUGAGGAUCACCCAUGUGGCCCACCGAGGACCGGUACGGCCGCCACUCGUCGGAAAGGCUAAAUUUAUGAAGUCCAAAA,,,apparent Kd [7]: 18.7 nM; apparent Kd [8]: 16.1 nM
AGAAAACAUGAGGAUCACCCAUGUAAGGAUAUACAAACUCCAGAAAUAAAAGGAUUAAGAAGAAGGUACAUAAA,10.9,9.2,
UUGGGACAUGAGGAUCACCCAUGUCAGGAUAUAUAUAAUCUGCGCGACGAGGGAUACAAUAGAAGGGACAACGG,18.2,15.1,
GCAACCCUGCAGAAGGGCGGGUGUACAUGAGGAUCACCCAUGUUAUCAGCAAAGUAGCUGGAUACGCAGGAUAUGCAGUCGAGU,,,apparent Kd [5]: 164 nM; apparent Kd [6]: 29.6 nM
GCAUUAGAGGACACAUGAGGAUCACCCAUGUGCAUCAUCAGAUAGGAUAUCUUAACAGAAAUUUGAGAGAAGGAUCGUGUUCGG,7.84,7.53,
GCGACUUUUACCGAGGAUAUGUCGUGACACACAUGAGGAUCACCCAUGUUUCUAAGUCCUGGAAUACAGAAGGCGGUAUUAAUACA,,,apparent Kd [5]: 7.53 nM; apparent Kd [6]: 5.42 nM
GGCCCACAUGAGGAUCACCCAUGUGUGGAUACCAGCCUCAUUUAGGGCCCUUGGCAGCCAGAUAGUAACAAGUCCGAAACACAGA,,,apparent Kd [1]: 93.3 nM; apparent Kd [2]: 94.1 nM
AGAGUGAGAGGAUAUUUUGGCGUAGACAUGAGGAUCACCCAUGUGUCGUGGGCACUGCUGAAAGAAGGCUCAGCUC,29.3,25.3,
AUACGUGCAGGAUAUUAUUCGAGCCACAUGAGGAUCACCCAUGUUAAUUCUUCAUGUAUCUAAGAAGGGCAGUGAA,9.07,9.67,
GAAACAUUAGAAGGAUAUGAUACGAACACCGGGUACAUGAGGAUCACCCAUGUUCAGAAAUAAUAUCAGAAGGUCAGCAACAAA,,,apparent Kd [5]: 985 nM; apparent Kd [6]: 418 nM
UGGACUUCAGGAUAUACAUGAGGAUCACCCAUGUAUACGUGUAUGAUCCCAGAAACAAGUAGAAGGGAAAGCCG,5.71,5.65,
CGCCACACAUGAUAAUCAUAACAUGAGGAUCACCCAUGUCAUAGAAGGUGCAUAUUUUAGAAUCGCAAGGAUAUAUGGACAAUU,16.2,18.7,
AUCGAUUUUAUAGGAUAUCGCACAUGAGGAUCACCCAUGUGCCCGACAGACUUAAAGCUCAAUCGCGAGAAGGAUAGAACAGGG,8.63,8.02,
GGGAAACAUGAGGAUCACCCAUGUAAGGAUAUAGAAGAUUCAACAUUCAAGAAUGAGACUAGAAGGUACAGAUC,20.2,17.9,
